Results taken from article PMC9075125 (RSC Advances, 2019).

Legend:
Test in all cases: Cell proliferation assay
Assay type in all cases: cell-based
[1] = tested on: human breast cancer cell line MCF-7; details: MCF7, 48 h, read-out: IC50, antiproliferation, Human breast cancer (MCF-7)
How it was run: (§1)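 Log-phase adherent cells were seeded at 5 × 10^4 cells per mL and allowed 24 h before test compound was added at a range of concentrations for 48 h. MTT (5 mg mL−1 stock) was added for a further 4 h. Medium was removed, formazan dissolved in DMSO, and the plate read on a microplate reader. IC50 was calculated from dose–response curves of three independent assays.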

[2] = tested on: non-small cell lung cancer cell line NCI-H460; details: Homo sapiens, NCI-H460, 48 h, read-out: IC50, antiproliferation, Non-small cell lung cancer (H460)
How it was run: as §1

[3] = tested on: human colon cancer cell line HT-29; details: HT-29, 48 h, read-out: IC50, antiproliferation, Human colon cancer (HT-29)
How it was run: as §1

SMILES: CC[C@@]1(O)C(=O)OCc2c1cc1n(c2=O)Cc2cc3ccccc3nc2-1 [CPT, camptothecin]
- IC50 [1]: 370 ± 50 nM
- IC50 [2]: 40 ± 2 nM
- IC50 [3]: 40 ± 20 nM
